Bioassay records from PubChem BioAssay.
MITF act: MITF TRPM1 promoter activation in melanoma cells; SK-MEL-5 TRPM1-promoter luciferase, 24 h; % of positive control, neutral wells = 0; activation, % at 12.5 µM; 0.75% of 300,000 active;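 active = mean activation of at least 80% with every replicate also reaching 80%; inconclusive = mean reaches 80% but some replicate falls short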;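 also: 0% = neutral control wells and 100% = parthenolide positive control wells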
Vif inh: HIV Vif inhibition; inhibition, % at 7.49 µM; 0.35% of 340,000 active; HEK293T cells, Vif self-association by quenched fluorescence, imaging, 24 h; AID 602346; in the data active = inhibition above about 50%, passing the limit was not always enough; inconclusive = no clear call, values can overlap the other calls; inactive = below about 31%
Xi reactivation: reactivates the inactive X chromosome in mouse fibroblasts; XiGFP mouse fibroblasts, % GFP-positive cells imaging, 3 d; cells co-treated with 5-aza-dC sensitizer; scaled so ellipticine positive control = 100%; activation, % at 7.58 µM; 0.055% of 360,000 active;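 active = mean normalized replicate activation at least 10% and every replicate at or above 10%; inconclusive = only one of the two criteria met; inactive = mean below 10% and not all replicates reach 10%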;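 also: 0% = median of on-plate neutral control wells and 100% = ellipticine 6 µM median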
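System: 68-5-11 XiGFP fibroblast line; Timing: 3 days compound exposure; Compound dosing: one concentration, pinned; Benchmarks: positive control ellipticine, 6 µM final; Buffer or medium: DMEM containing 5-aza-dC.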
esBAF inh: inhibitors of esBAF chromatin remodeling in mouse ES cells | reporter increase, % at 12.5 µM | AID 602393 | Bmi1-luciferase knock-in reporter, 24 h; 100% = twice the neutral-well signal | 2% of 350,000 active; in the data active = activation above about 40%; inconclusive = no clear call, values can overlap the other calls;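 also: 0% = median of the plate's neutral control wells and 100% = double that signal; a rise in the Bmi1 reporter signal indicates esBAF inhibition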
Wnt bcat act: activates Wnt/beta-catenin signaling in a reporter cell assay; activation, % at 9.35 µM; activator, plate reader; 1.2% of 300,000 active; in the data active = activation above about 30%, passing the limit was not always enough; inconclusive = no clear call, values can overlap the other calls;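 also: 0% = neutral control wells and 100% = positive control wells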
* = called active by the depositor; i = inactive; ? = inconclusive; / = not tested or not shown. Rows were chosen to be rich in hits. Some 2.6% of all compounds tested hit in one or more screens of this group.

SMILES	MITF act	Vif inh	Xi reactivation	esBAF inh	Wnt bcat act
Cc1cccc2c(N=Nc3ccccc3)c(O)[nH]c12	65	-2	2	/	45*
COc1ccc(C(=O)Nc2nc(-c3cccs3)cs2)cc1	45	-14	/	84*	/
CCC(=O)N/C(N)=N/c1nc2ccccc2o1	?	0	0	/	11
O=c1c2ccccc2nc2n1CCC2	-7	9	/	/	-4
Cc1ccc(C)c(S(=O)(=O)NC(C)C(=O)Nc2ccc(-c3nc4ccccc4s3)cc2)c1 (centres undefined)	50	-6	/	52*	13
COc1ccc(NC(=O)N[C@H]2CC[C@@H](CCNC(=O)c3ccccc3F)O[C@H]2CO)cc1	/	/	0	8	/
C[C@@H]1CN([C@H](C)CO)C(=O)c2c(c3ccccc3n2C)-c2ccccc2CO[C@H]1CN(C)C(=O)Nc1ccc2c(c1)OCO2	/	/	0	81*	/
O=C1/C(=C\c2ccc(O)cc2)SC(=S)N1/N=C/c1ccc(O)cc1	12	-2	0	/	51*
Cc1ccc2oc(=O)n(CCCOc3ccccc3)c2c1	/	-2	/	37	42*
CNc1ncc(C(=O)c2ccc(-c3ccccc3)cc2)s1	77	0	0	/	41*
C[C@@H]1CN([C@@H](C)CO)C(=O)c2cc(-c3cccc(F)c3)cnc2O[C@H]1CN(C)C(=O)c1cnccn1	/	/	0	3	/
O=C(Nc1ccc(F)cc1)N[C@H]1CC[C@H](CCNC(=O)c2ccccc2F)O[C@H]1CO	/	/	0	/	/
CC(=O)N1[C@@H]2c3ccc(-c4ccc(F)cc4)c(=O)n3C[C@@H]2[C@@H](CO)[C@@H]1C(=O)NC1CCC1	/	/	0	-1	/
C[C@@H]1CN([C@H](C)CO)C(=O)c2cc(NC(=O)C3CCCCC3)ccc2O[C@@H]1CN(C)Cc1ccc(Oc2ccccc2)cc1	/	/	0	1	/
O=C(COc1ccccc1F)Nc1ccc2c(c1)OCCO2	76	-3	0	-20	19
COc1ccc2oc(=O)c(C(=O)Nc3cccc(C)c3)cc2c1	72	-24	0	77*	17
O=C(Nc1ccc2c(c1)OCO2)c1c(Cl)nc2sccn12	94*	5	/	49*	/
COc1ccc2c3c(n(C)c2c1)[C@H](CO)N(C(=O)CN(C)C)CC31CCN(C(=O)NC(C)C)CC1	/	/	0	/	/
Cc1ccccc1OCC(=O)Nc1sc2c(c1C#N)CCC2	36	11	/	47*	-1
COc1cccc(C(=O)Oc2ccccc2/C=C\C(=O)c2cc3ccccc3o2)c1	-17	-3	0	/	152*
COc1ccccc1CNC(=O)C[C@H]1CC[C@@H]2[C@H](COC[C@H](O)CN2Cc2cccc(-c3ccncc3)c2)O1	/	/	0	9	/
COc1ccc2c3c([nH]c2c1)[C@@H](CO)N(C(C)=O)CC31CN(C(=O)c2cccc(F)c2)C1	/	/	0	/	/
O=C(N[C@H]1CC[C@H](CCn2cc(C3CCCC3)nn2)O[C@H]1CO)c1cccnc1	/	/	0	/	/
Cc1cc(C)cc(NC(=O)c2ccc3c(c2)CCN3S(C)(=O)=O)c1	22	-6	0	12	3
Brc1cccc(Nc2nc(-c3cccnc3)cs2)c1	16	-12	0	49*	27
SMILES	MITF act	Vif inh	Xi reactivation	esBAF inh	Wnt bcat act
COc1ccccc1S(=O)(=O)Nc1ccc2c(c1)OC[C@@H](C)NC[C@@H](C)[C@@H](OC)CN(C)C2=O	/	/	0	-1	/
CC(=O)Nc1ccccc1C(=O)C(=O)Nc1ccc(Cl)cc1	16	-19	0	/	0
CCOc1ccc2nc(-c3ccccc3)[nH]c2c1	/	0	/	-36	/
O=C(Nc1ccc2c(c1)CCC2)Nc1ccc(F)cc1F	79	-7	0	71*	41*
COc1ccc2c(c1OC)C(=O)N(c1ccc(C)cc1)C2	/	-12	0	39	44*
COc1ccc(S(=O)(=O)Nc2ccc3c(c2)C(=O)N([C@@H](C)CO)C[C@H](C)[C@@H](CN(C)C(=O)C2CCCCC2)OCCCC[C@@H](C)O3)cc1	/	/	-1	2	/
Cc1ccccc1-c1ccc([C@@H]2[C@@H](CO)N3C(=O)CN(C(=O)Cc4ccccn4)C[C@@H]23)cc1	/	/	0	/	/
CCOC(=O)/C(C#N)=C(C)/C=C1\Sc2ccccc2N1CC	58	i	0	67*	17
C=CCn1c(=O)c(C(=O)Nc2cc(C)ccn2)c(O)c2ccccc21	8	10	0	3	1
NS(=O)(=O)c1ccc2nc(NC(=O)Nc3ccccc3F)sc2c1	68	2	0	12	43*
O=C(Nc1ccncc1)Nc1ccccn1	24	-5	/	-3	/
O=C(Nc1ccc(-c2nc3cccnc3s2)cc1)c1ccc(Cl)nc1	89*	-4	0	19	8
COc1ccc(C(=O)Nc2cccc(-c3ccc(N4CCOCC4)nn3)c2)cc1	90*	4	0	45*	19
O=C(NCc1ccccc1)C1=C[C@H](c2ccc(Br)cc2)C[C@H](OCCCCO)O1	-5	-2	1	-5	-2
Cc1cc(-c2nnc(CCC(=O)N(CC3CCC3)CC3CCCO3)o2)no1 (centres undefined)	32	7	0	47*	-1
Cc1cc(C)cc(C(=O)Nc2ccc(N3CCCC3)cc2)c1	18	3	0	/	9
Cc1ccc(C)c(S(=O)(=O)N(C(=O)c2ccncc2)c2ccc(OC(=O)c3ccncc3)cc2)c1	3	6	0	/	48*
COCC(=O)N1C[C@@H](C)[C@@H](OC)CN(C)C(=O)c2ccc(NC(=O)c3ccccc3)cc2OC[C@H]1C	/	/	0	-2	/
O=C(Nc1nccs1)c1ccc2c(=O)n3c(nc2c1)CCCCC3	36	-4	0	53*	15
COc1ccc(C(CNC(=O)c2ccc(C)o2)N2CCOCC2)cc1 (centres undefined)	-5	12	0	1	-4
O=C(Nc1ccccc1Cl)c1cccs1	35	5	/	15	/
O=C(Nc1cc(F)ccc1F)N1CC(=O)N2[C@H](CO)[C@H](c3ccc(-c4ccc(F)cc4)cc3)[C@@H]2C1	/	/	0	/	/
Cc1ccc2nc(-c3ccc(F)cc3)c(Cc3cccc(Cl)c3)n2c1	/	13	0	48*	24
Cc1ccc(NC(=O)c2cnc3ccccc3n2)cc1C	/	-3	0	32	42*
Cc1cccc(-n2ncc3c(N4CCC(C)CC4)ncnc32)c1	49	-6	0	10	38*
C[C@H]1CN([C@@H](C)CO)C(=O)c2cc(NC(=O)Nc3ccc(C(F)(F)F)cc3)ccc2O[C@@H]1CN(C)S(=O)(=O)c1ccc(Cl)cc1	/	/	0	5	/
